# Compound activity from PubChem BioAssay.
# Shown are actives, neighbours in structure and some others; about 1.5% of the full set was active somewhere.
# CXCR6 inh – CXCR6 (human) receptor inhibition. CHO-K1 PathHunter CXCR6 beta-arrestin, luminescence. actives 0.36% (n = 360,000). inhibition, % at 20 µM; in the data active = inhibition above about 34%, passing the limit was not always enough;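 note: antagonist mode with CXCL16 agonist at 10 nM final; 0% = 10 nM CXCL16 with DMSO and 100% = unstimulated wells without agonist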
# Target sequence (O00574 whole entry, looked up): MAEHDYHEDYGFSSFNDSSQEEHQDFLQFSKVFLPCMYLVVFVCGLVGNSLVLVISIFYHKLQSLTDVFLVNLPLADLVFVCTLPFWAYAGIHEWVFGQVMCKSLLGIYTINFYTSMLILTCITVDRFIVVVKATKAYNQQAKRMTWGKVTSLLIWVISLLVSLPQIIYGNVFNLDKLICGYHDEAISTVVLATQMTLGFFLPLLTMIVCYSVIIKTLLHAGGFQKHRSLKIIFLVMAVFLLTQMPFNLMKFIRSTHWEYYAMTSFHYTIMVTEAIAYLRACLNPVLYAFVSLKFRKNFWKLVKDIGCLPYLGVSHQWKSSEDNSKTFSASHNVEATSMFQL
# APJ antagonist – blocks the human apelin receptor APJ. inhibition, % at 20 µM. P35414. CHO-K1 APJ beta-arrestin complementation, luminescence. actives 0.32% (n = 330,000);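 active = inhibition above about 40% at 20 µM, limit read from the data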;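 note: cells challenged with 10 nM apelin-13 agonist together with compound; plate controls were apelin-13 plus DMSO wells for no effect and DMSO wells lacking apelin-13 for full effect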
# APJ ag – APJ receptor agonism | actives 0.11% (n = 330,000) | activation, % at 20 µM | P35414 | CHO-K1 APJ PathHunter beta-arrestin, luminescence; 0% DMSO wells, 100% apelin | AID 2520;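 active = activation more than six SD over the plate average, tested at 20 µM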;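 note: 0% = DMSO alone and 100% = apelin-13 at 10 nM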
#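 Material: CHO-K1 APJ beta-arrestin complementation cell line; Input: cell density 1000 per well; Incubation: compound stimulation 90 min at 25 °C, detection 60 min; Signal: luminescence from split beta-galactosidase complementation, Galacton Star/Emerald II substrate; Controls: DMSO-only wells as negative, 10 nM Apelin-13 as positive control.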
# CCR6 antagonist – CCR6 (human) receptor antagonism | P51684 | CHO-K1 CCR6 PathHunter beta-arrestin, luminescence, CCL20-stimulated | inhibition, % at 20 µM | actives 0.49% (n = 340,000);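 active = compounds whose inhibition of the agonist-driven luminescence signal at 20 µM reaches about 50%, limit read from the data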;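 note: cells stimulated with CCL20 at 14 nM final; plate controls were DMSO with CCL20 for no effect and DMSO without agonist for full effect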
# EBI2 antag – antagonists of human EBI2 receptor. inhibition, % at 5 µM. AID 651636. P32249. EBI2 beta-arrestin recruitment, luminescence, 7a,25-OHC stimulated. actives 0.81% (n = 360,000); in the data active = inhibition above about 38%;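 note: enzyme fragment complementation signal reports receptor beta-arrestin coupling in cells; 0% = agonist plus DMSO wells and 100% = wells without agonist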
# APJ antag confirm – confirmation of human APJ apelin receptor antagonists; shares compounds with APJ antagonist; APJ beta-arrestin recruitment, luminescence, antagonist mode; inhibition, % at 20 µM; actives 66% (n = 950); AID 2766; in the data active = inhibition above about 50%
# * hit, by the source's call; nt = no result shown.
SMILES,CXCR6 inh,APJ antagonist,APJ ag,CCR6 antagonist,EBI2 antag,APJ antag confirm
CCOC(=O)C1CCN(c2nc3ccccc3nc2C(C#N)C(=O)OCCOC)CC1 (configuration not stated),13,18,-5,27,22,nt
O=C(COC(=O)c1ccco1)c1ccc(S(=O)(=O)N2CCCCC2)cc1,30,57*,-28,48,4,65*
O=C(Nc1ccc2c(c1)OCO2)N1CCN(c2ccccc2)CC1,4,-6,1,14,7,nt
COc1ccc(C(c2nnnn2C2CCCC2)N2CCC(C)CC2)c(OC)c1 (configuration not stated),4,17,-5,3,2,nt
O=c1c2cc(Br)ccc2[nH]c(=S)n1Cc1ccccn1,51*,59*,-7,56*,12,93*
O=S(=O)(c1ccc(Oc2ccc(F)c(Cl)c2)nc1)N1CCOCC1,-3,17,7,7,6,nt
O=C(COC(=O)CCC(=O)c1ccc(Cl)cc1)NC1CC1,-13,12,0,8,-8,nt
O=[N+]([O-])c1ccc(O)c(-c2nc(-c3ccccc3)c(-c3cccs3)[nH]2)c1,28,42*,-6,45,-9,54*
O=C(CN1C(=O)C2C3CC(C(Br)C3Br)C2C1=O)OCC(=O)c1cccc([N+](=O)[O-])c1 (configuration not stated),26,44*,-7,42,5,59*
OC1CN=C2CCCc3c2n(c2ccc(Cl)cc32)C1 (configuration not stated),52*,61*,-11,68*,18,101*
COc1ccc(S(=O)(=O)N2CCC(=O)N2)cc1,13,46*,-15,20,1,50
CCc1nnc(N2C(=O)c3ccccc3C2(O)c2ccccc2)s1 (configuration not stated),-2,5,0,-2,4,nt
COc1ccc(C(=O)NC(C(=O)NCc2ccccn2)C(C)C)cc1 (configuration not stated),4,-7,-3,13,-5,nt
CCN(CC)c1ccc(NC(=O)C2CCCN(S(=O)(=O)c3cccnc3)C2)c(C)c1 (configuration not stated),-4,6,0,1,-13,nt
CC1(C)C(c2ccccc2)=NC(c2ccc(Br)cc2)N1O (configuration not stated),34,77*,-11,58*,20,33
O=C1Nc2ccccc2/C1=C/c1cnc(-c2ccccc2)[nH]1,-5,-10,1,-7,9,nt
Cc1c(C#N)c(O)n(CCO)c(=O)c1N=Nc1ccc(S(N)(=O)=O)cc1,31,32,-6,36,6,nt
C=CCN(CC=C)Cc1c(O)ccc2c1oc(=O)c1ccccc12,37,47*,-11,13,11,78*
COc1ccccc1N1C(=O)C2CC(C)=C(C)CC2C1=O (configuration not stated),-6,18,0,3,-5,nt
CCCCCCCCCCCCCCCC(O)C[N+](C)(C)CCO (configuration not stated),21,nt,nt,34,1,nt
COc1ccc(C(=O)NC(=S)Nc2cccc(Cl)c2N2CCOCC2)cc1[N+](=O)[O-],27,81*,-10,33,42*,55*
O=C(Sc1cccc2cccnc12)c1ccccc1Br,35,52*,-5,nt,49*,85*
CSc1ccc(/C=C(/NC(=O)c2ccco2)C(=O)N2CCOCC2)cc1,-3,4,-4,-1,-5,nt
COc1ccccc1C1CCN(C(=O)c2ccco2)CC1,8,11,-1,3,-43,nt
CCC(C(=O)NC(C)(C)C)n1c(C(c2ccccc2)c2ccccc2)nc2ccccc21 (configuration not stated),nt,nt,nt,nt,11,nt
CC(=O)O[C@H]1CC[C@@]2(C)C(CCC3C2CC[C@]2(C)OC(=O)CCC32)C1 (some centres not stated),1,4,-3,3,2,nt
CC(=O)Nc1cc(C(=O)OCC(=O)c2ccc(Cl)cc2Cl)ccc1C,6,52*,-7,12,1,25
O=C1CCN(Cc2ccc(Br)cc2)CCN1[C@H](CO)Cc1ccccc1,25,45*,-5,19,6,30
